STAT1 activator: STAT1 signaling activators, primary screen, cell-based, HTS, luciferase reporter. NIH 3T3 STAT1-luciferase reporter, IFN-gamma, luminescence; 100% = IFN-gamma alone, no compound. AID 932, 2007. hit rate 2.6% among 200,000. activation (% of control), % at 5.5 µM;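 active = activation above the screen-wide mean activation plus 3 SD, cut at about 130% in these data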
APP 5'UTR act: activators of APP 5'UTR luciferase reporter, primary screen, SH-SY5Y cells | SH-SY5Y APP 5'UTR luciferase reporter, luminescence; zero percent = DMSO vehicle wells | activation, % at 2 µM | hit rate 1% among 190,000 | AID 1276, 2008;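 active = activation above a set limit, based on mean plus 3 SD of controls, cut at about 140% in these data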
STAT3 inh: IL-6 driven STAT3 reporter inhibitors, primary screen, U3A cells, luciferase, luminescence, MLSCN library; IL-6 STAT3-luciferase reporter; host cell line lacks STAT1; AID 862, 2007; inhibition, % at 5.5 µM; hit rate 0.89% among 190,000;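 active = inhibition above the mean inhibition across all screened compounds plus 3 SD, cut at about 44% in these data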
STAT1 inh: STAT1 signaling inhibitors, primary screen, cell-based, HTS, luciferase reporter; inhibition, % at 5.5 µM; NIH 3T3 STAT1-luciferase reporter, IFN-gamma, luminescence; hit rate 0.35% among 200,000;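 active = inhibition above a set limit, the mean inhibition across all tested compounds plus 3 SD, cut at about 34% in these data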
STAT3 activator: IL-6 driven STAT3 reporter potentiators, primary screen, U3A cells, luciferase, luminescence, MLSCN library. IL-6 STAT3-luciferase reporter; 100% = signal with IL-6 EC80 alone. activation (% of control), % at 5.6 µM. hit rate 0.91% among 190,000. AID 871, 2007;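 active = activation above the screen-wide mean of compound activation plus 3 SD, cut at about 130% in these data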
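Test system: human U3A cells carrying STAT3-luciferase construct; control set: IL-6-only wells as 100% reference; timing: compound pre-incubation 1 h before IL-6, then 6 h stimulation at 37 °C; also added: IL-6 stimulus at 33 ng/mL final; evaluation: % activation versus median of IL-6-stimulated wells; detection: reporter luminescence signal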
NF-kB expr up: activators of NF-kB expression in neurons, primary screen, cell-based, HTS. human neuronal cells, NF-kB reporter expression; stronger effect = higher value. fold change at 12.5 µM. hit rate 1.6% among 190,000; in the data active = fold change above about 3.3
Hits are given with their value; 0 = inactive; - = no result shown. Sampled rows, rich in hits. Any-hit rate of the full collection: about 5.1%.

SMILES | STAT1 activator | APP 5'UTR act | STAT3 inh | STAT1 inh | STAT3 activator | NF-kB expr up
O=C(O)CC(NC(=O)C1c2ccccc2Oc2ccccc21)c1ccc(Cl)cc1 (configuration not stated) | 0 | 0 | 0 | 0 | 0 | 0
COc1ccc(NC2=C(Cl)C(=O)N(CCc3ccccc3)C2=O)c(OC)c1 | 0 | 0 | 0 | 0 | 0 | 0
Cc1cccc(-c2nnc3n2N=C(c2ccccc2)CS3)c1 | 0 | 0 | 0 | 0 | 0 | 0
O=C(Nc1nccs1)c1cnccn1 | 0 | 0 | 0 | 0 | 0 | 0
N#CCC(=O)Nc1ccc(C(=O)OCC(=O)c2ccc3c(c2)OCCO3)cc1 | 0 | 0 | 0 | 0 | 0 | 4.63
CC(=O)Nc1ccc2c(c1)OCO2 | 0 | 0 | 0 | 0 | 0 | 0
COc1cccc(-c2nc(-c3ccc(NC(=O)c4cccnc4)cc3)no2)c1 | 0 | 0 | 0 | 0 | 0 | 0
O=C(NCc1cccs1)c1cc(-c2cccs2)on1 | 138 | 0 | 0 | 0 | 0 | 0
COc1ccc(/C=C/C(=O)c2c(C)nc3ccccn23)cc1 | 140.9 | 0 | 0 | 0 | 0 | 0
Nc1ccc(CSc2ccc(Cl)cc2)cc1 | 0 | 0 | 0 | 0 | 0 | 0
Cc1ccc2nc(-c3cccc(S(=O)(=O)N(C)C)c3)cn2c1 | 136 | 0 | 0 | 0 | 0 | 0
COc1ccccc1-n1cnc2cc(NCc3cccs3)ccc21 | 0 | 0 | 0 | 0 | 0 | 3.3
CCN1CCN(C(=S)Nc2ccc3nc4n(c(=O)c3c2)CCCCC4)CC1 | 0 | 0 | 0 | 0 | 0 | 0
O=c1c(-c2nc3ccccc3s2)cccn1Cc1ccc(Cl)c(Cl)c1 | 0 | 0 | 0 | 0 | 0 | 3.5
Cc1cc(-c2ccc(N3CCOCC3)cc2)nc2ccccc12 | 130 | 0 | 0 | 0 | 0 | 0
CC(C)(C)SCCNC(=O)c1ccc(Cl)c([N+](=O)[O-])c1 | 0 | 0 | 0 | 0 | 0 | 0
N#C/C(=C\c1cc([N+](=O)[O-])c(N2CCOCC2)cc1N1CCOCC1)c1nc2ccccc2[nH]1 | 0 | 0 | 0 | 0 | 0 | 0
CCN(C(=S)Nc1ccc(Oc2ccccc2)cc1)c1ccccc1 | 0 | 0 | 0 | 0 | 0 | 0
Cc1ccc(-c2nc(N/N=C/c3cccnc3)c3ccccc3n2)cc1 | 0 | 0 | 72 | 57 | 0 | 0
CC1=Nc2cc(C(=O)NCc3ccco3)ccc2Sc2ccc(C)cc21 | 0 | 0 | 0 | 0 | 134 | 3.5
O=C(NNC(=O)c1ccc(NC(=O)c2ccccc2)cc1)c1ccccc1 | 0 | 0 | 0 | 0 | 0 | 0
COc1cccc(N=c2oc3ccccc3cc2-c2nc3ccccc3[nH]2)c1 | 146.6 | 0 | 0 | 0 | 143.3 | 3.51
CCCc1ccc(OCc2ccc(C(=O)Nc3cccc(C)n3)o2)c(OC)c1 | 138.1 | 0 | 0 | 0 | 0 | 0
Cc1ccc(NC(=O)c2noc3c2CCc2ccccc2-3)cc1 | 130.9 | 0 | 0 | 0 | 0 | 0
COc1ccc2c(CSc3nc4nc(C)cc(C)n4n3)cc(=O)oc2c1 | 0 | 0 | 0 | 0 | 0 | 4.2
SMILES | STAT1 activator | APP 5'UTR act | STAT3 inh | STAT1 inh | STAT3 activator | NF-kB expr up
O=C(NCc1ccoc1)c1ccc(NC(=O)c2ccccc2Cl)cc1 | 0 | 0 | 0 | 0 | 133 | 0
Cc1ccc(S(=O)(=O)N2CCCCC2)cc1NC(=O)COc1ccccc1F | 0 | 0 | 0 | 0 | 0 | 0
Cc1ccc(C2C(C(=O)c3cccs3)=C(O)C(=O)N2c2nnc(C)s2)cc1 (configuration not stated) | 0 | 0 | 0 | 0 | 0 | 0
Cc1cc(C)n(CCNC(=O)CC2C(=O)NCCN2CC2CCCCC2)n1 (configuration not stated) | 0 | 0 | 0 | 0 | 0 | 0
C=CCOC(=O)C1=C[C@@H](C2CCCCC2)C[C@@H](OCc2ccc(CO)cc2)O1 | 0 | 0 | - | 0 | - | 0
CC(C)(C)C(=O)Nc1ccccc1C(=O)OCC(=O)c1ccc2c(c1)OCCO2 | 0 | 0 | 0 | 0 | 0 | 0
Fc1cccc(/C=N/Nc2nc3ccccc3[nH]2)c1 | 141 | 0 | 0 | 0 | 0 | 0
CC(=O)NC(CCCN1C(=O)c2ccccc2C1=O)c1nnn(C)n1 (configuration not stated) | 0 | 0 | 0 | 0 | 0 | 0
O=C(OCC(=O)N1CCCC1=O)C1COc2ccccc2O1 (configuration not stated) | 0 | 0 | 0 | 0 | 0 | 0
COc1ccc(C(=O)Nc2nc3ccc(S(C)(=O)=O)cc3s2)cc1OC | 0 | 0 | 0 | 0 | 0 | 0
N#CC1(c2ccc(NC(=O)c3ccccc3)cc2)CCCC1 | 147.2 | 0 | 0 | 0 | 0 | 0
C=CCn1c(C)cc(C(=O)CN2NS(=O)(=O)c3ccccc3C2=O)c1C | 143 | 0 | 0 | 0 | 0 | 0
O=C(O)c1ccccc1C(=O)NNc1cccc(Cl)n1 | 0 | 155.2 | 0 | 0 | 0 | 0
COc1ccc(C(C)=O)cc1COC(=O)c1cccnc1SC | 0 | 0 | 0 | 0 | 0 | 3.9
Cc1cc(C(=O)COc2cccnc2[N+](=O)[O-])c(C)n1Cc1ccco1 | 0 | 0 | 0 | 0 | 0 | 0
COc1cc(OC)cc(-c2nc3cc(C)ccc3o2)c1 | 157.7 | 0 | 0 | 0 | 171.0 | 6.24
COc1ccc(C2c3[nH]c4ccccc4c3CCN2Cc2ccoc2)c(F)c1 (configuration not stated) | 0 | 0 | 0 | 0 | 0 | 0
CN(C)/C=C/C(=O)c1cnc(-c2ccccn2)s1 | 129.3 | 0 | 0 | 0 | 0 | 0
Oc1ccc(Nc2nc(-c3ccc(O)cc3)cs2)cc1 | 0 | 0 | 0 | 0 | 0 | 0
COc1ccc(-c2nc3c4ccccc4ccn3c2C=O)cc1 | 0 | 0 | 0 | 0 | 0 | 0
O=C(/C=C/c1ccc(Br)o1)Nc1nccs1 | 0 | 0 | 0 | 0 | 0 | 0
COc1cc(/C=N/N2CCOCC2)ccc1OCc1ccc(Cl)cc1 | 139.8 | 143.5 | 0 | 0 | 0 | 0
Cc1ccc(-c2onc3ccc(C4OCCO4)cc23)cc1 | 0 | 0 | 0 | 0 | 0 | 0
C(=N\Nc1ccccn1)/c1ccc2c(c1)OCCO2 | 137 | 140 | 0 | 0 | 0 | 0
Cc1cc(C(=O)CN2CCCCC2)c(C)n1-c1ccc(F)cc1 | 130.5 | 0 | 0 | 0 | 0 | 0
SMILES | STAT1 activator | APP 5'UTR act | STAT3 inh | STAT1 inh | STAT3 activator | NF-kB expr up
Cc1cccc(/C(N)=N/OC(=O)COc2ccc(Cl)cc2)c1 | 0 | 0 | 0 | 0 | 0 | 0
CN1CCN(C(=O)C2=C[C@H](c3csc4ccccc34)C[C@H](OCCCCO)O2)CC1 | 0 | 0 | - | 0 | - | 0
Cc1ccc(NS(=O)(=O)c2cc(-c3n[nH]c(=O)c4ccccc34)ccc2C)cc1 | 0 | 0 | 0 | 0 | 0 | 0
O=C(CCc1nnc(-c2ccc3c(c2)OCO3)o1)N1CCC(c2ccc(F)cc2)C1 (configuration not stated) | 134.3 | 0 | 0 | 0 | 0 | 0
CCC(CO)Nc1ncnc2c1cnn2-c1ccc(OC)cc1 (configuration not stated) | 146.9 | 148.0 | 0 | 0 | 0 | 0
CC1(C)Cc2nc3sc4c(SCC(=O)NCc5ccccc5)ncnc4c3cc2CO1 | 129 | 0 | 0 | 0 | 0 | 3.9

High-throughput results deposited in PubChem BioAssay by several laboratories.
